Data on seven compounds can be found in ChEMBL document CHEMBL1147917, “Synthesis and crystallographic analysis of benzophenone derivatives--the potential anti-inflammatory agents” (Bioorg Med Chem, 2007).

Active and inactive are the calls of the source. The rule behind the calls is not given here.

The species named for one series is Oryctolagus cuniculus. Briefly: Inhibition of rabbit microsomal COX at 10 uM. The method in brief:
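COX source: microsomal pellet from minced, homogenized rabbit distal colon mucosa in 0.1 M Tris, pH 8.0, used immediately. Microsomes preincubated with test agent 10 min at 37 °C in Tris-HCl pH 8.0 with 2 mM glutathione, 5 mM L-tryptophan and 1 µM haematin. Then 20 µM arachidonic acid plus [1-14C] tracer added for 5 min at 37 °C. PGE2 separated by isocratic HPLC; co-eluting radioactivity counted by scintillation. % inhibition calculated versus paired controls.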

Series [1] deals with Rattus norvegicus. Briefly: Toxicity in rat assessed as incidence of ulcer at 400 mg/kg, po. The class given is organism-based. Details: dose 400 mg/kg, route oral. The conditions noted are these: in vivo. The method in brief: (§1)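 Groups of 10 rats (200–230 g), fasted 24 h, dosed orally; controls untreated. Sacrificed 5 h after dosing. Stomach and small intestine examined under microscope for hyperaemia, epithelial shedding, petechiae, frank haemorrhage, erosion or discrete ulceration with or without perforation. Result expressed as percentage of animals affected.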

Series [2] deals with Rattus norvegicus. The series is described as follows: Antiinflammatory activity against carrageenan-induced paw edema in Albino rat assessed as oedema inhibition relative to control at 20 mg/kg, po. The class given is functional. In short, it runs like this: (§2)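 Rats given test compound orally; 30 min later, 0.2 mL of 1% carrageenan in 0.9% NaCl injected subcutaneously into plantar aponeurosis of the hind paw. Paw volume measured by water plethysmometer before and at 3 h. Mean paw-volume increase compared with a carrageenan-only control group of five rats. % inhibition = (1 − Gt/Gc) × 100. Values are means of three determinations.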

The test system of series [3] is Rattus norvegicus. The series is described as follows: Toxicity in rat assessed as incidence of hyperaemia at 400 mg/kg, po. The class given is organism-based. To be noted: in vivo. Details: dose 400 mg/kg, route oral. The method in brief:
as §1

The subject of series [4] is Rattus norvegicus. Briefly: Toxicity in rat assessed as incidence of hyperaemia at 100 mg/kg, po. The class given is organism-based. Also noted: dose 100 mg/kg, route oral. The conditions noted are these: in vivo. The method in brief:
as §1

The subject of series [5] is Rattus norvegicus. Briefly: Toxicity in rat assessed as incidence of hyperaemia at 200 mg/kg, po. The class given is organism-based. Details: dose 200 mg/kg, route oral. To be noted: in vivo. The method in brief: as §1
Series [6] in a line: Toxicity in ip dosed Albino mouse. The class given is organism-based. The conditions noted are these: in vivo, read-out: ALD50. The method in brief:
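Albino mice, 25–30 g, groups of 10, given test compounds intraperitoneally at different dose levels. Mortality per group recorded 24 h after dosing. Approximate 50% lethal dose (ALD50) calculated from mortality data by the Smith method.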

In series [7] the test system is Rattus norvegicus. Briefly: Antiinflammatory activity against carrageenan-induced paw edema in Albino rat assessed as oedema inhibition relative to control at 80 mg/kg, po. The class given is functional. In short, it runs like this:
as §2
In general terms: In the carrageenan paw model, swelling and tenderness develop within hours.

The subject of series [8] is Rattus norvegicus. The series is described as follows: Toxicity in rat assessed as incidence of ulcer at 100 mg/kg, po. The class given is organism-based. Also noted: dose 100 mg/kg, route oral. The conditions noted are these: in vivo. The method in brief:
as §1

Series [9] concerns Rattus norvegicus. The series is described as follows: Toxicity in rat assessed as incidence of ulcer at 200 mg/kg, po. The conditions noted are these: in vivo. Details: dose 200 mg/kg, route oral. The class given is organism-based. In short, it runs like this: as §1
Series [10] deals with Rattus norvegicus. Briefly: Antiinflammatory activity against carrageenan-induced paw edema in po dosed Albino rat assessed as oedema inhibition. The class given is functional.
For series [11], the system named is Rattus norvegicus. The series is described as follows: Antiinflammatory activity against carrageenan-induced paw edema in Albino rat assessed as oedema inhibition relative to control at 40 mg/kg, po. The class given is functional. The method in brief:
as §2

In general, inhibition refers to the change of the read-out against control, counted positive when it falls. Broadly, the inhibition in vivo is the relative decrease from the control value, in per cent. A word on the ED50: it is the dose that gives a 50% effect, or the effect in half of the subjects. On to `Cc1ccc(OC(=O)c2ccccc2C)c(C(=O)c2ccccc2C)c1`, for which the inhibition in the series filed under Oryctolagus cuniculus is 70%. Besides, the Activity in the series on Rattus norvegicus [1] is 40%; with Rattus norvegicus [3], 90%; in the series on Rattus norvegicus [4] it was 50%; in the series with Rattus norvegicus [5], 70%; with Rattus norvegicus [8], 20%; in the series on Rattus norvegicus [9], 30%. Further, in the series on Rattus norvegicus [2], the inhibition in vivo at 20 mg/kg amounted to 17.5%. For the same compound, the LD50 in [6] is more than 1000 mg/kg. Further, the inhibition in vivo at 80 mg/kg in the series on Rattus norvegicus [7] is 64.8%. Moreover, the ED50 with Rattus norvegicus [10] came to 78.9 mg/kg. Besides, the inhibition in vivo at 40 mg/kg with Rattus norvegicus [11] stood at 33.9%.
`Cc1ccc(C(=O)c2cc(C)ccc2OC(=O)c2ccc(Cl)cc2)cc1`: the outcome in the series listed under Oryctolagus cuniculus was inactive. Also, the Activity with Rattus norvegicus [1] is reported as 18%; in the series on Rattus norvegicus [3], 75%; in the series with Rattus norvegicus [4], 25%; in the series with Rattus norvegicus [5] it was 50%; in the series on Rattus norvegicus [8], 15%; in the series on Rattus norvegicus [9], 25%. In addition, the inhibition in vivo at 20 mg/kg in the series with Rattus norvegicus [2] worked out at 31.4%. Moreover, in [6], the LD50 was more than 1000 mg/kg. In addition, in the series on Rattus norvegicus [7], the inhibition in vivo at 80 mg/kg was 85.5%. Besides, in the series with Rattus norvegicus [10], the ED50 came out at 57.3 mg/kg. Further, the inhibition in vivo at 40 mg/kg in the series with Rattus norvegicus [11] worked out at 46.5%.
Compound `Cc1ccc(C(=O)Oc2ccc(F)cc2C(=O)c2ccc(C)cc2)cc1` returned an inhibition in the series listed under Oryctolagus cuniculus of 30%. Besides, the Activity with Rattus norvegicus [1] is given as 45%; in the series on Rattus norvegicus [3], 90%; with Rattus norvegicus [4], 30%; in the series with Rattus norvegicus [5] it was 55%; with Rattus norvegicus [8] it was 20%; in the series on Rattus norvegicus [9] it was 25%. In the series on Rattus norvegicus [2], the inhibition in vivo at 20 mg/kg was determined as 20.5%. Further, the LD50 in series [6] is more than 1000 mg/kg. The inhibition in vivo at 80 mg/kg in the series on Rattus norvegicus [7] is 50.5%. The ED50 in the series with Rattus norvegicus [10] was determined as 70.1 mg/kg. Besides, the inhibition in vivo at 40 mg/kg in the series with Rattus norvegicus [11] is 35.5%.
As to `Cc1ccc(OC(=O)c2ccccc2)c(C(=O)c2ccc(Cl)cc2)c1`, the result in the series listed under Oryctolagus cuniculus was inactive. The Activity in the series on Rattus norvegicus [1] amounted to 80%; with Rattus norvegicus [3] it was 60%; with Rattus norvegicus [4], 20%; with Rattus norvegicus [5], 40%; in the series on Rattus norvegicus [8], 40%; in the series on Rattus norvegicus [9] it was 50%. Besides, in the series on Rattus norvegicus [2], the inhibition in vivo at 20 mg/kg amounted to 14.7%. Besides, the LD50 in series [6] is more than 1000 mg/kg. In addition, the inhibition in vivo at 80 mg/kg with Rattus norvegicus [7] stood at 47.5%. The ED50 with Rattus norvegicus [10] was 77.9 mg/kg. In the series with Rattus norvegicus [11], the inhibition in vivo at 40 mg/kg is 24.2%.
In the case of `Cc1ccc(C(=O)c2cc(F)ccc2OC(=O)c2ccc(Cl)cc2)cc1`, the inhibition in the series filed under Oryctolagus cuniculus amounted to 70%. Further, the Activity in the series with Rattus norvegicus [1] was 25%; in the series with Rattus norvegicus [3], 90%; in the series with Rattus norvegicus [4] it was 50%; in the series with Rattus norvegicus [5], 70%; with Rattus norvegicus [8], 15%; with Rattus norvegicus [9], 20%. The inhibition in vivo at 20 mg/kg in the series with Rattus norvegicus [2] worked out at 16.6%. For the same compound, the LD50 in series [6] is more than 1000 mg/kg. The inhibition in vivo at 80 mg/kg in the series with Rattus norvegicus [7] came out at 64.1%. For the same compound, in the series with Rattus norvegicus [10], the ED50 worked out at 76.2 mg/kg. Moreover, the inhibition in vivo at 40 mg/kg in the series with Rattus norvegicus [11] turned out to be 44.6%.
`Cc1ccc(C(=O)Oc2ccc(Cl)cc2C(=O)c2ccc(Cl)cc2)cc1` displayed an inhibition in the series listed under Oryctolagus cuniculus of 85%. The Activity in the series on Rattus norvegicus [1] is recorded as 20%; in the series with Rattus norvegicus [3], 100%; with Rattus norvegicus [4] it was 50%; in the series on Rattus norvegicus [5] it was 70%; in the series with Rattus norvegicus [8], 10%; in the series with Rattus norvegicus [9], 15%. For the same compound, the inhibition in vivo at 20 mg/kg in the series on Rattus norvegicus [2] turned out to be 29.2%. In series [6], the LD50 is more than 1000 mg/kg. Also, the inhibition in vivo at 80 mg/kg in the series on Rattus norvegicus [7] was found to be 77.1%. For the same compound, the 50% effective dose (ED50) with Rattus norvegicus [10] is 60.5 mg/kg. In addition, the inhibition in vivo at 40 mg/kg in the series with Rattus norvegicus [11] came out at 30.4%.
Take `O=C(Oc1ccc(Cl)cc1C(=O)c1cccc(Cl)c1Cl)c1ccccc1`: in the series filed under Oryctolagus cuniculus, the inhibition came to 40%. For the same compound, the Activity is on record as 40% with Rattus norvegicus [1]; 100% in the series with Rattus norvegicus [3]; 70% with Rattus norvegicus [4]; 90% in the series with Rattus norvegicus [5]; 10% with Rattus norvegicus [8]; 20% in the series with Rattus norvegicus [9]. The inhibition in vivo at 20 mg/kg in the series on Rattus norvegicus [2] came to 21.1%. Moreover, in [6], the LD50 is more than 1000 mg/kg. Besides, the inhibition in vivo at 80 mg/kg with Rattus norvegicus [7] was found to be 63.8%. For the same compound, in the series with Rattus norvegicus [10], the ED50 stood at 63.6 mg/kg. The inhibition in vivo at 40 mg/kg in the series with Rattus norvegicus [11] was 29.8%.
